Series [1] in a line: Partition coefficient (logD7.4). It is filed as physicochemical. Conditions: octanol/water, pH 7.4. An outline of the steps: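 Octanol against 0.1 M phosphate buffer at pH 7.4 and 37 °C. Drug at about 10^-4 M in octanol-saturated buffer was shaken for 1 h with buffer-saturated octanol, then left standing 6 h. Buffer-phase drug was measured by UV at λmax before and after partitioning, with GLC or potentiometric titration used for some compounds. Apparent P' is the mean of six partition experiments.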

Series [2] concerns the target T1, Adrenergic receptor alpha (Rattus norvegicus) (UniProt P15823+P23944+P43140+P22086+P19328+P22909). As to the kind of experiment: Central hypotensive activity in anesthetized normotensive rats. Format: functional. The gist of the method: (§1)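 Male normotensive Wistar rats (190-220 g), pentobarbitone sodium 75 mg/kg ip, ventilated, ~37 °C; iv jugular dosing, one single dose per rat, randomized; carotid arterial pressure after ≥20 min equilibration with heparin; rats with MAP <100 or >150 mmHg excluded. Maximal MAP fall as % of preinjection; pC25 = log reciprocal dose (μmol/kg) for 25% fall, from log dose-response curves; points mean of 5-6 experiments.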

For series [3], the target named is T1, Adrenergic receptor alpha (Rattus norvegicus). As to the kind of experiment: Peripheral hypertensive activity in pithed normotensive rats. It is filed as functional. The gist of the method: (§2)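 Normotensive rats under hexobarbitone sodium 150 mg/kg ip, pithed via orbit, ventilated, ~37 °C, heparinized; after 20 min equilibration, single iv jugular doses in random order, 3-4 per rat with recovery between; carotid MAP rise (mmHg). pC60 = log reciprocal dose (μmol/kg) raising MAP by 60 mmHg, from log dose-response curves; points mean of 5-6 experiments.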

Series [4] has the same target. As to the kind of experiment: Tested for central hypotensive activity in anesthetized normotensive rats at alpha adrenoceptor expressed as 25% decrease in mean arterial pressure. The gist of the method: as §1
Series [5] shares this target. As to the kind of experiment: Tested for peripheral hypertensive activity in pithed normotensive rats at alpha adrenoceptor expressed as increase in mean arterial pressure by 60 mmHg. An outline of the steps:
as §2

Usually logD stands for lipophilicity at a set pH, counting ionised and neutral species. Read a high logD as a more lipophilic compound. With `Clc1cccc(Cl)c1SC1=NCCN1`, in series [1], the logD came to 1.36. The compound further had a pC25 in series [2] of 0.88. For the same compound, in series [3], the pC60 is 1.24.
For `CC(Oc1c(Cl)cccc1Cl)C1=NCCN1` (stereo not given) [LOFEXIDINE] the same measures were 0.73, 2.09 and 1.99.
`Cc1cccc(C)c1/N=C1/NCCO1`: the logD in series [1] was determined as 1.28. The compound further gave a pC25 in series [4] of 1.96. Besides, the pC60 in series [5] turned out to be 1.51.
The compound `c1ccc2c(c1)CCCC2C1=NCCN1` (stereo not given) [TETRAHYDROZOLINE] displayed a logD in series [1] of -0.9. In series [2], the pC25 was -0.16. This compound yielded a pC60 in series [3] of 0.9.
`Cc1cc(C(C)(C)C)cc(C)c1CC1=NCCN1` [XYLOMETAZOLINE] had a logD in series [1] of 0.4. Also, the pC25 in series [2] was 0.26. This compound had a pC60 in series [3] of 1.12.
For `c1cc2c(c(NC3=NCCN3)c1)CCCC2` [TRAMAZOLINE], the logD in series [1] was -0.62. In series [2], the pC25 amounted to 0.55. This compound also had a pC60 in series [3] of 1.8.
In series [2], `Cc1cccc(C)c1NC1=NCCCS1` yielded a pC25 of 0.62. The pC60 in series [3] was -0.02.
Take `Clc1cccc(Cl)c1NC1=NCCCN1`: the pC60 in series [3] was -0.79.
The compound `Clc1cccc(Cl)c1CC1=NCCN1` came in with a logD in series [1] of -0.53. In addition, the pC25 in series [2] came out at 0.68. The compound also came in with a pC60 in series [3] of 1.17.
`FC(F)(F)c1cc(Br)cc(Br)c1NC1=NCCN1` registered a logD in series [1] of 2.8. In series [3], the pC60 is -0.26.
Take `C=CCN1CCc2nc(N)sc2CC1` [TALIPEXOLE]: the logD in series [1] turned out to be 1.09. The compound also had a pC25 in series [2] of 1.43. In series [3], this compound registered a pC60 of 0.69.
In turn, `c1ccc2c(CC3=NCCN3)cccc2c1` [NAPHAZOLINE] displayed a log distribution coefficient (logD) in series [1] of -0.52. This compound also had a pC25 in series [2] of 0.95. Further, in series [3], the pC60 is 1.83.
In series [1], `Clc1cccc(Cl)c1/C=N/NC1=NCCN1` returned a logD of 2.12. The same compound had a pC25 in series [2] of 0.63. This compound showed a pC60 in series [3] of 0.23.
In turn, `Brc1cc(Br)c(N=C2NCCN2)c(Br)c1` had a logD in series [1] of 2.51. This compound showed a pC60 in series [3] of 0.65.
In series [1], `Cc1cccc(C)c1N=C1NCCCS1` [XYLAZINE] gave a logD of 1.34.
`Clc1cc(Br)cc(Cl)c1N=C1NCCN1`: the logD in series [1] was 2.31. In series [2], this compound yielded a pC25 of 0.84. The compound further came in with a pC60 in series [3] of 1.22.
As to `Clc1cccc(Cl)c1NC1=NCCN1`, the pC25 in series [2] was found to be 2.04. Moreover, the pC60 in series [3] is 1.78.
The compound `CCN1CCc2nc(N)oc2CC1` [AZEPEXOLE] showed a logD in series [1] of 0.05. Further, the pC25 in series [2] was -0.14. Moreover, the pC60 in series [3] was -0.41.
For `CC[C@H]1CCC[C@@H](C)[C@@H]1NC1=NCCO1`, the logD in series [1] turned out to be 1.39. The pC25 in series [4] came to 2.32. Also, the pC60 in series [5] amounted to 2.11.
`Clc1cccc(Cl)c1N=C1NCCN1` [CLONIDINE] had a logD in series [1] of 0.85.
On the same count and under the same terms, next, `Clc1cccc(Cl)c1N=C1NCCCN1`: -0.34.
In series [1], `Clc1cccc(Cl)c1C1=CN2CCN=C2S1` returned a logD of 2.02. The compound further yielded a pC25 in series [2] of 2.77. The compound further displayed a pC60 in series [3] of 2.4.
In series [1], `Cc1csc(Cl)c1NC1=NCCN1` [TIAMENIDINE] returned a logD of -0.17. In series [2], this compound came in with a pC25 of 0.69. The same compound gave a pC60 in series [3] of 1.2.
On to `Brc1c(NC2=NCCN2)ccc2nccnc12` [BRIMONIDINE], for which the logD in series [1] came to 0.31. Further, the pC25 in series [2] amounted to 1.55. Besides, the pC60 in series [3] amounted to 1.56.
